The source of these data is ChEMBL document CHEMBL3112511, “1,2-Dihydro-2-oxopyridine-3-carboxamides: the C-5 substituent is responsible for functionality switch at CB2 cannabinoid receptor” (Eur J Med Chem, 2014).

In general, pKi refers to −log10 of the Ki, conventionally taken in molar units. Broadly, the pEC50 is the EC50 on a negative log10 scale, so that one unit is a factor of ten. A low value points to a high EC50. A word on the pIC50: it is the negative decadic logarithm of the IC50, by convention in mol/L. A lower pIC50 goes with a large IC50.

pEC50, pIC50, pKi: −log10 of the molar value. Calls of active or inactive are those of the source. The calls are words filed in the database; no cut-off is given here.

Test [1] deals with Cannabinoid receptor 1 (Homo sapiens, UniProt P21554). Nature of the test: Displacement of [3H]CP55,940 from human recombinant CB1 receptor expressed in HEK293 cell membranes after 90 mins. (Displacement assays read how much labelled ligand stays bound in the presence of the test substance.)
Cannabinoid receptor 1 (Homo sapiens, UniProt P21554), sequence (P21554 whole entry): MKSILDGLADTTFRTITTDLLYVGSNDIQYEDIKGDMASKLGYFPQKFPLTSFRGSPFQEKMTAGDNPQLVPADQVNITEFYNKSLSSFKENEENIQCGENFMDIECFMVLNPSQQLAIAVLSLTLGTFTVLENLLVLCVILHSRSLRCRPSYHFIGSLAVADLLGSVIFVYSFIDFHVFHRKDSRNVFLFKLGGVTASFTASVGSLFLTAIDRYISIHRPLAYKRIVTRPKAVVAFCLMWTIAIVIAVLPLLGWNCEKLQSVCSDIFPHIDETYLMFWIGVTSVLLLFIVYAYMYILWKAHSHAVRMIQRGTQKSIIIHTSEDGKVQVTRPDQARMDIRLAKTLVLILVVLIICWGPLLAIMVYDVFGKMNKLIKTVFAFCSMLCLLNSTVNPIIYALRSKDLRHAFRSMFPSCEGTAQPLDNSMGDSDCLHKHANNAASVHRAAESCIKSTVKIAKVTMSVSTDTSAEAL
The target of test [2] is T1, Cannabinoid receptor 2 (Homo sapiens, UniProt P34972). Nature of the test: Displacement of [3H]CP55,940 from human recombinant CB2 receptor expressed in HEK293 cell membranes after 90 mins.
T1 sequence (P34972 whole entry): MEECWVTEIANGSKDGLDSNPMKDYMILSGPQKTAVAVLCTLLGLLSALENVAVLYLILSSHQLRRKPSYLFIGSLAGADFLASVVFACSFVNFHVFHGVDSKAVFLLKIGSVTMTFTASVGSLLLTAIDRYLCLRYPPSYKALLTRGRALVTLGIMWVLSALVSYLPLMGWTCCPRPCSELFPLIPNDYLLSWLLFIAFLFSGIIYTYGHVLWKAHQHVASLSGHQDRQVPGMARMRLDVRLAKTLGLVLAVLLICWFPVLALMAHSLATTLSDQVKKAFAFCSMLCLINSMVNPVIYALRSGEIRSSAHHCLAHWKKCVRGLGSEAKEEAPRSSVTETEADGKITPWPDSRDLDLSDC
The test system of the next test is HEK293. The experiment in a line: Selectivity index, ratio of Ki for human recombinant CB1 receptor expressed in HEK293 cell membranes to Ki for human recombinant CB2 receptor expressed in HEK293 cell membranes. Type of test: cell-based.
Test [3] in a line: Selectivity ratio of EC50 for CB1 receptor in rat cerebellar membranes to EC50 for human CB2 receptor expressed in CHO membranes. It is filed as cell membranes.
Test [4] concerns the target T1, Cannabinoid receptor 2. The experiment in a line: Agonist activity at human CB2 receptor expressed in CHO membranes by [35S]GTPgammaS binding assay. Type of test: functional, cell membranes. The essentials: (§1)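 [35S]GTPgammaS binding in membranes from hCB2-transfected CHO cells; stimulation or inhibition of constitutive activity measured from dose-response curves. Mock-transfected cell membranes as control. Three independent experiments in duplicate.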

The target of test [5] is Cannabinoid receptor 1 (Rattus norvegicus, UniProt P20272). The experiment in a line: Agonist activity at CB1 receptor in rat cerebellar membranes by [35S]GTPgammaS binding assay. Type of test: functional, cell membranes, Cerebellum, Membrane. The essentials:
(§2)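 [35S]GTPgammaS binding in rat cerebellar membranes as CB1R-mediated G protein activity; compounds tested for stimulation or antagonism. Three independent experiments in duplicate.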
(GTPγS resists hydrolysis and so accumulates on activated G proteins.)

The target of test [6] is T1, Cannabinoid receptor 2. The experiment in a line: Partial inverse agonist activity at human CB2 receptor expressed in CHO membranes by [35S]GTPgammaS binding assay relative to basal control. Type of test: functional, cell membranes. The essentials: as §1
For test [7], the target named is Cannabinoid receptor 1 (Rattus norvegicus) (UniProt P20272). Nature of the test: Agonist activity at CB1 receptor in rat cerebellar membranes at <10 uM by [35S]GTPgammaS binding assay. It is filed as functional, cell membranes. The note with it: Cerebellum, Membrane. The essentials: as §2
Cannabinoid receptor 1 (Rattus norvegicus), sequence (P20272 whole entry): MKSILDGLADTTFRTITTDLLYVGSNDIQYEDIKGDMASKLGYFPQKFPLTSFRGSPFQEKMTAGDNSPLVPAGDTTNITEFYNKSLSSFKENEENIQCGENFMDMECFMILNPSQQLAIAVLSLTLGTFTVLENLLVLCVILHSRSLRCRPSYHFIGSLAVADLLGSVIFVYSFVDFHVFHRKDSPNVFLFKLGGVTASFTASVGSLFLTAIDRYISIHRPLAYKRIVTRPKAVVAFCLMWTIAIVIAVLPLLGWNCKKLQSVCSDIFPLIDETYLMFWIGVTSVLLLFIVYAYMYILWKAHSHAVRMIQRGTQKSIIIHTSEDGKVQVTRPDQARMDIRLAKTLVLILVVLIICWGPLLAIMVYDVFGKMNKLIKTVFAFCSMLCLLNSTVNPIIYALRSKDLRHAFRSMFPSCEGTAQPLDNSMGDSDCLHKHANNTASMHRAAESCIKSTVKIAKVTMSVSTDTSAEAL
The target in test [8] is T1, Cannabinoid receptor 2. Nature of the test: Competitive antagonist activity at human CB2 receptor expressed in CHO membranes assessed as inhibition of HU-210-induced [35S]GTPgammaS binding. It is filed as functional, cell membranes. The note with it: read-out: pA2 (converted). The essentials:
(§3)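 [35S]GTPgammaS binding in hCB2-CHO membranes; test compound against HU210 (1 nM for single-point reversal; full HU210 dose-responses for competitive analysis, pA2 derived). Three independent experiments in duplicate.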

Test [9] deals with Cannabinoid receptor 1 (Rattus norvegicus) (UniProt P20272). Nature of the test: Antagonist activity at CB1 receptor in rat cerebellar membranes at <10 uM by [35S]GTPgammaS binding assay. Particulars: Cerebellum, Membrane. Type of test: functional, cell membranes. The essentials:
as §2

Test [10] addresses T1, Cannabinoid receptor 2. The experiment in a line: Antagonist activity at human CB2 receptor expressed in CHO membranes assessed as inhibition of HU-210-induced [35S]GTPgammaS binding. Type of test: functional, cell membranes. The essentials:
as §3

Test [11] concerns the target T1, Cannabinoid receptor 2. The experiment in a line: Neutral antagonist activity at human CB2 receptor expressed in CHO membranes by [35S]GTPgammaS binding assay in presence of SR144528. It is filed as functional, cell membranes. The essentials:
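[35S]GTPgammaS binding in hCB2-CHO membranes; compound added against inverse agonist SR144528 at 3 nM to assess reversal of its response. Three independent experiments in duplicate.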

The target in test [12] is T1, Cannabinoid receptor 2. Nature of the test: Inverse agonist activity at human CB2 receptor expressed in CHO membranes by [35S]GTPgammaS binding assay. It is filed as functional, cell membranes. The essentials: as §1

Cannabinoid receptor 1 (Rattus norvegicus, UniProt P20272), sequence (P20272 whole entry): as above

Regarding `O=C(NC1CCCCCC1)c1cccn(Cc2ccccc2)c1=O`, the pKi on Cannabinoid receptor 1 [1] was 7.25; at Cannabinoid receptor 2 [2] it was 8.10. Further, the Ratio Ki with HEK293 is 7.

As for `CCOC(=O)CCCn1cccc(C(=O)NC2CCCCCC2)c1=O`, the pKi was under 5.00 on Cannabinoid receptor 1 [1] and 5.74 on Cannabinoid receptor 2 [2].

In the case of `O=C(NC1CCCCCC1)c1cc(-c2ccc(F)cc2)cn(Cc2ccc(F)cc2)c1=O`, the negative logarithm of the Ki (pKi) was 7.62 on Cannabinoid receptor 1 [1] and 8.55 at Cannabinoid receptor 2 [2]. Also, the Ratio Ki with HEK293 is 8.6.

For the compound `CC1CCC(NC(=O)c2cccn(Cc3ccccc3)c2=O)CC1` (stereo not drawn), the pKi at Cannabinoid receptor 1 [1] was 6.41; at Cannabinoid receptor 2 [2], 7.28. Further, the Ratio Ki in the test with HEK293 was found to be 7.3.

Regarding `O=C(NC1CCCCCC1)c1cc(/C=C/c2ccccc2)cn(Cc2ccc(F)cc2)c1=O`, the results for the negative logarithm of the Ki (pKi) on Cannabinoid receptor 1 [1] and on Cannabinoid receptor 2 [2] were 7.62 and 8.10, respectively. Besides, in the test with HEK293, the Ratio Ki was found to be 3.

For the compound `O=C(NC1CCCCCC1)c1cccn(Cc2cccc(I)c2)c1=O`, the negative logarithm of the Ki (pKi) at Cannabinoid receptor 1 [1] is 5.74; on Cannabinoid receptor 2 [2], 6.40. In the test with HEK293, the Ratio Ki turned out to be 4.6.

For the compound `CC1CCC(NC(=O)c2cccn(CCCO)c2=O)CC1` (stereo not drawn), the pKi at Cannabinoid receptor 1 [1] and at Cannabinoid receptor 2 [2] was under 5.00 throughout.

In the case of `O=C(NC1CCCCCC1)c1cccn(Cc2ccc(F)cc2)c1=O`, the Ratio EC50 in [3] turned out to be 200. The pEC50 was 8.20 on Cannabinoid receptor 2 [4] and 5.80 at Cannabinoid receptor 1 [5]. Besides, the Ratio Ki with HEK293 was found to be 5.5.

`COc1ccc(-c2cc(C(=O)NC3CCCCCC3)c(=O)n(Cc3ccc(F)cc3)c2)cc1`: the pKi on Cannabinoid receptor 1 [1] is 7.20; at Cannabinoid receptor 2 [2] it was 9.00. Also, the Activity at Cannabinoid receptor 2 [6] came to 88%. Further, the outcome (in [7]; at Cannabinoid receptor 2 [4]; in test [9]) was inactive. Also, on Cannabinoid receptor 2 [8], the Kb is 100 nM. In the test on HEK293, the Ratio Ki was determined as 63. Further, the inhibition entry at Cannabinoid receptor 2 [10] is “Dose-dependent effect”. Also, the result at Cannabinoid receptor 2 [11] was Active.

Regarding `CC1CCC(NC(=O)c2cccnc2OCc2ccc(F)cc2)CC1` (stereo not drawn), the pKi on Cannabinoid receptor 1 [1] was 6.05; at Cannabinoid receptor 2 [2], 7.10. Also, the Ratio Ki in the test on HEK293 came out at 11.

`CCCCn1cc(Br)cc(C(=O)NC2CCCCCC2)c1=O`: the pKi is 7.64 on Cannabinoid receptor 1 [1] and 8.29 on Cannabinoid receptor 2 [2]. For the same compound, the Ratio Ki with HEK293 came to 4.5.

Turning to `O=C(NC1CCCCCC1)c1cccn(Cc2ccc(Cl)cc2)c1=O`, the results for the pKi on Cannabinoid receptor 1 [1] and at Cannabinoid receptor 2 [2] were 7.26 and 8.38, respectively. In addition, the Ratio Ki with HEK293 was 13.1.

On to `CCCn1cccc(C(=O)NC2CCC(C)CC2)c1=O` (stereo not drawn), for which the pKi is under 5.00 at Cannabinoid receptor 1 [1] and 6.23 on Cannabinoid receptor 2 [2].

Regarding `CCCCn1cccc(C(=O)NC2CCC(C)CC2)c1=O` (stereo not drawn), the pKi at Cannabinoid receptor 1 [1] is 5.79; on Cannabinoid receptor 2 [2], 6.98. Also, the Ratio Ki with HEK293 came to 15.6.

Take `CC1CCC(NC(=O)c2cccn(CCO)c2=O)CC1` (stereo not drawn): the pKi at Cannabinoid receptor 1 [1] and on Cannabinoid receptor 2 [2] was under 5.00 in each case.

With `O=C(NC1CCCCCC1)c1cccn(Cc2ccc(I)cc2)c1=O`, the results for the pKi at Cannabinoid receptor 1 [1] and on Cannabinoid receptor 2 [2] were 5.90 and 6.73, respectively. Moreover, in the test on HEK293, the Ratio Ki is 6.8.

As for `O=C(NC1CCCCCC1)c1cc(Br)cn(Cc2ccc(F)cc2)c1=O`, the pKi is 8.06 at Cannabinoid receptor 1 [1] and 8.66 at Cannabinoid receptor 2 [2]. Also, the Ratio Ki in the test on HEK293 is 4.

As for `CC1CCC(NC(=O)c2cccnc2OCc2ccccc2)CC1` (stereo not drawn), the values for the pKi at Cannabinoid receptor 1 [1] and at Cannabinoid receptor 2 [2] were 5.51 and 6.23, respectively. Moreover, the Ratio Ki with HEK293 turned out to be 5.2.

For the compound `O=C(NC1CCCCCC1)c1cc(-c2ccc(F)cc2)cn(CCN2CCOCC2)c1=O`, the values for the pKi at Cannabinoid receptor 1 [1] and at Cannabinoid receptor 2 [2] were 5.56 and 7.20, respectively. The Ratio Ki in the test with HEK293 turned out to be 43.4.

`O=C(NC1CCCCCC1)c1cc(-c2ccccc2)cn(Cc2ccc(F)cc2)c1=O` had a pIC50 at Cannabinoid receptor 2 [12] of 8.80. Further, the pKi was 7.46 on Cannabinoid receptor 1 [1] and 8.92 on Cannabinoid receptor 2 [2]. Also, the outcome in [7] and in test [9] was inactive. Besides, in the test on HEK293, the Ratio Ki was found to be 29.

As for `O=C(O)CCCn1cccc(C(=O)NC2CCCCCC2)c1=O`, the pKi at Cannabinoid receptor 1 [1] and on Cannabinoid receptor 2 [2] was under 5.00 each time.

`CC1CCC(NC(=O)c2cccn(Cc3ccc(F)cc3)c2=O)CC1` (stereo not drawn): the pKi on Cannabinoid receptor 1 [1] was 7.15; on Cannabinoid receptor 2 [2], 8.32. For the same compound, the Ratio Ki in the test with HEK293 stood at 14.6.

For `O=C(NC1CCCCCC1)c1cc(Br)cn(CCN2CCOCC2)c1=O`, the pKi was 6.61 on Cannabinoid receptor 1 [1] and 7.19 on Cannabinoid receptor 2 [2]. Besides, in the test on HEK293, the Ratio Ki stood at 3.7.

As to `CCCCOc1ncc(Br)cc1C(=O)NC1CCCCCC1`, the pKi at Cannabinoid receptor 1 [1] was under 5.00; at Cannabinoid receptor 2 [2], 6.40.

For `CCOC(=O)/C=C/c1cc(C(=O)NC2CCCCCC2)c(=O)n(Cc2ccc(F)cc2)c1`, the results for the pKi on Cannabinoid receptor 1 [1] and at Cannabinoid receptor 2 [2] were 7.61 and 7.86, respectively. In the test with HEK293, the Ratio Ki is 1.8.

For `O=C(NC1CCCCCC1)c1cccnc1OCc1ccccc1`, the results for the pKi at Cannabinoid receptor 1 [1] and at Cannabinoid receptor 2 [2] were 5.72 and 6.32, respectively. Further, in the test with HEK293, the Ratio Ki was found to be 4.
